Measurements taken from article PMC3962999 (The Biochemical journal, 2011).
Several values for one entry are separate records, joined by “and”; a condition that tells them apart may be missing. Equal values may be shown once. Read-outs that look alike come from different tables or passages of the source. Values belong to the molecule of their own block, whether it stands above or below them.

Key:
PBD1 (PPIP5K1) = target: T1, PBD1 (PPIP5K1) (Homo sapiens, UniProt Q6PFW1); assay: SPR equilibrium binding to immobilized lipid vesicles, PBD1; settings: for binding to PBD1: SPR, in words
T1 sequence (Q6PFW1 382-917): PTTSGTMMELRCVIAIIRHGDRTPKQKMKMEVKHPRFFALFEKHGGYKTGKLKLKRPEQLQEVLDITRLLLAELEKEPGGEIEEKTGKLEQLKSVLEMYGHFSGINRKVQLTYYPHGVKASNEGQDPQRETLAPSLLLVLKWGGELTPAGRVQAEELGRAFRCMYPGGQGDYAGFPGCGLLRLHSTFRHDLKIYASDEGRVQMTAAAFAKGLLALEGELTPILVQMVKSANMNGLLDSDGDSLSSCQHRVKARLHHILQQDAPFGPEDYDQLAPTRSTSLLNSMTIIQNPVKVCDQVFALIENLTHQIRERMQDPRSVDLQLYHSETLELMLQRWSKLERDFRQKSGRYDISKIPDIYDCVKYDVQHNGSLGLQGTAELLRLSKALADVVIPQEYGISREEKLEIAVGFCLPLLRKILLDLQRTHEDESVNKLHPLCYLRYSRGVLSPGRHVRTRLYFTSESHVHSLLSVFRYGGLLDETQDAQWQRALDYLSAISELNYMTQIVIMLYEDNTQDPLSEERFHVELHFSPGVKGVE
Outline: (§1)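 Large unilamellar vesicles (PtdCho/PtdE/test phosphoinositide 77:20:3) were captured on an L1 chip to 5000 RU. Signals were corrected against phosphoinositide-free vesicles. Kd came from nonlinear fitting of Req = Rmax/(1+Kd/C). Concentrations were: GRP-1 PH domain 2.5–125 nM; PBD1 on PtdIns(3,4,5)P₃ 5–150 nM; bisphosphate vesicles 75–1900 nM.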

PBD2 (PPIP5K2) = target: T2, PBD2 (PPIP5K2) (Homo sapiens, UniProt O43314); assay: SPR equilibrium binding to immobilized lipid vesicles, PBD2; settings: for binding to PBD2: SPR, in words
T2 sequence (O43314 371-901 isoform O43314-2): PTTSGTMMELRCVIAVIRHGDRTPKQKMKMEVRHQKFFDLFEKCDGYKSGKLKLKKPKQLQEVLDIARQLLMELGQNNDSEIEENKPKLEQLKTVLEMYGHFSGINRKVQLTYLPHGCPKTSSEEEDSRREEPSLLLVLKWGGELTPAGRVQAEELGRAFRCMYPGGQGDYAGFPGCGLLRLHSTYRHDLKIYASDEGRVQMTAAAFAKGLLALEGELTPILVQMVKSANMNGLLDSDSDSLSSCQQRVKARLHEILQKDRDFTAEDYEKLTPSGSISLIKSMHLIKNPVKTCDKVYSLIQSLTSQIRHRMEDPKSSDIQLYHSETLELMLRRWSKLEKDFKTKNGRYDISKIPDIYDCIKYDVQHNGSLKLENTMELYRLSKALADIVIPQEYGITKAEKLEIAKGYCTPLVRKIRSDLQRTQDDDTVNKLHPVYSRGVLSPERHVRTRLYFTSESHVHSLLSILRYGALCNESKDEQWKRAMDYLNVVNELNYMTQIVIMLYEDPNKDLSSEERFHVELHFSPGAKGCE
Outline: as §1

GRP-1 PH domain [1] = target: T3, GRP-1 PH domain (Mus musculus, UniProt O08967); settings: read-out: Kd, values published by others; same technique; cited from earlier work
T3 sequence (O08967 264-380 limits assumed): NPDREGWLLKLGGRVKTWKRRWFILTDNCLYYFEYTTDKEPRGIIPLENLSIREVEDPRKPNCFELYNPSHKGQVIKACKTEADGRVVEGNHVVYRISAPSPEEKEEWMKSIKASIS

GRP-1 PH domain [2] = target: T3, GRP-1 PH domain; assay: SPR equilibrium binding to immobilized lipid vesicles, GRP-1 PH domain
Outline: as §1

[3] = target: T4, phosphatase-like domain of PPIP5K1 (PBD1) (Homo sapiens, UniProt Q6PFW1); assay: Phosphatase assay with phosphatase-like domain of PPIP5K1; assay type: biochemical; settings: for hydrolysis of inositol phosphate: up to 15 h at 37 °C, trace 3H-labelled material (InsP6 also 1 μM)
T4 sequence (Q6PFW1 382-917): T1 sequence (Q6PFW1 382-917)
Outline: (§2)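 Enzyme and 50 mM p-nitrophenyl phosphate were incubated at 37 °C in EDTA-free phosphatase buffer: 5 mM Hepes pH 7.2, 100 mM KCl, 2 mM MgCl₂, 0.5 mg/ml BSA. Reactions were stopped with 1 M NaOH, and p-nitrophenol accumulation was read as absorbance. Phosphatase-like domains were His-tagged constructs made in E. coli with pGro7 chaperones, purified by Ni-NTA then SP cation exchange. hMIPP was recombinant.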

[4] = Stability of InsP8 through acid-quench, neutralization and HPLC; assay type: physicochemical; settings: HPLC-purified [3H]InsP8
[5] = target: T5, phosphatase-like domain of PPIP5K2 (PBD2) (Homo sapiens, UniProt O43314); assay: Phosphatase assay with phosphatase-like domain of PPIP5K2; assay type: biochemical; settings: for hydrolysis of inositol phosphate: results not shown
T5 sequence (O43314 371-901 isoform O43314-2): T2 sequence (O43314 371-901 isoform O43314-2)
Outline: as §2

hMIPP = target: T6, hMIPP (Homo sapiens, UniProt Q9UNW1); assay: Hydrolysis of p-nitrophenyl phosphate by hMIPP; assay type: biochemical; settings: 50 mM p-nitrophenyl phosphate, 90 ug hMIPP
T6 sequence (Q9UNW1 31-487): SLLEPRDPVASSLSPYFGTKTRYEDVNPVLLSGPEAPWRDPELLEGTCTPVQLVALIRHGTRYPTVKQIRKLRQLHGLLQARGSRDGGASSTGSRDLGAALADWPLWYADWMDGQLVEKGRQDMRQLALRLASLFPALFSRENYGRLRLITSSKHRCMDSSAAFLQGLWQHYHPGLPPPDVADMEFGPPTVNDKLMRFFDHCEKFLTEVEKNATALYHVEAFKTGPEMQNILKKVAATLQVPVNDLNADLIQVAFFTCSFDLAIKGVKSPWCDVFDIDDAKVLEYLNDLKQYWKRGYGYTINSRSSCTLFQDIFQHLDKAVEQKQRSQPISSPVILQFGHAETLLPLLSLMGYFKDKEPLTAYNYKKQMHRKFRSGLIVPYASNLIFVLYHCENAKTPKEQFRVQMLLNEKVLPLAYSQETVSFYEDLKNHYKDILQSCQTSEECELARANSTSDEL
Outline: as §2

PBD2 = target: T7, PBD2 (Homo sapiens, UniProt O43314); assay: PEG precipitation [3H]InsP6 binding assay
T7 sequence (O43314 371-901 isoform O43314-2): T2 sequence (O43314 371-901 isoform O43314-2)
Outline: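 PBD2 (32 μg) was incubated 20 min at 4 °C in 25 mM Hepes pH 7.2 containing 5 mg/ml γ-globulin, 100 mM KCl, 1 mM EDTA and 1 mM DTT. Each tube held ~15000 d.p.m. [³H]InsP₆ plus increasing unlabelled InsP₆ or C₈-PtdIns(3,4,5)P₃. Ice-cold 30 % PEG was added, samples were held 10 min at 0–4 °C and centrifuged at 10 000 g. Washed pellets were counted, and Kd and Bmax came from the saturation binding plot.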

[6] = tested on: full-length recombinant human PPIP5K1; settings: in vitro; cited from earlier work
NIH 3T3 cells = assay: Confocal immunofluorescence of FLAG-PPIP5K1 translocation to the plasma membrane; assay type: cell-based
Outline: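 NIH 3T3 cells on glass-bottom dishes were transfected 24 h after seeding with full-length FLAG-tagged human PPIP5K1 (Lipofectamine 2000). The next day they were serum-starved 3 h, then given PDGF. Cells were fixed in 3 % paraformaldehyde/4 % sucrose (15 min, 23 °C), permeabilized with 0.2 % Triton X-100, and blocked. Staining used anti-FLAG (2 h, 37 °C), Alexa 488 secondary and DAPI. Confocal ×63 line intensity profiles gave plasma membrane/cytoplasm pixel intensity ratios.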

PPIP5K1 kinase domain [7] = target: T8, PPIP5K1 kinase domain (Homo sapiens, UniProt Q6PFW1); assay: Kinase assay with PPIP5K1 kinase domain; assay type: biochemical; settings: ratio of kcat/Km, this study
T8 sequence (Q6PFW1 1-387 limits assumed): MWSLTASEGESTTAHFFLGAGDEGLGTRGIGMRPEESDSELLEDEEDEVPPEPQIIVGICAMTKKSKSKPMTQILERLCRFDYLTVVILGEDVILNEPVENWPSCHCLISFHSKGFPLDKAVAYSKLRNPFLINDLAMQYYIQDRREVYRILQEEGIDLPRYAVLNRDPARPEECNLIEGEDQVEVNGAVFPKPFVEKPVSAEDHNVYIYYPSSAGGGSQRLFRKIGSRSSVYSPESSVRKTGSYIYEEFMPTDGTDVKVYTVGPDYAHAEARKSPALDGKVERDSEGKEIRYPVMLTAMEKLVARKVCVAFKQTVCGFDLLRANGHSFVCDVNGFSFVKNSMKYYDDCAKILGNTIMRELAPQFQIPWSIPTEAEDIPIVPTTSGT

PPIP5K1 kinase domain [8] = target: T8, PPIP5K1 kinase domain; settings: cited from earlier work

binding to PBD1 (PBD1 (PPIP5K1)): did not bind
binding to PBD2 (PBD2 (PPIP5K2)): did not bind
Molecule: Ptd3P

Molecule: CCCCC/C=C\C/C=C\C/C=C\C/C=C\CCCC(=O)O[C@H](COC(=O)CCCCCCCCCCCCCCCCC)COP(=O)(O)O[C@H]1[C@H](O)[C@@H](OP(=O)(O)O)[C@H](OP(=O)(O)O)[C@@H](OP(=O)(O)O)[C@H]1O [PtdIns(3,4,5)P3]
Kd (PBD1 (PPIP5K1)): 0.096 µM
Kd (PBD2 (PPIP5K2)): 0.705 µM
Kd (GRP-1 PH domain [1]): 0.028 to 0.17 µM
Kd (GRP-1 PH domain [2]): 0.059 µM

dephosphorylation after acid-quench, neutralization and HPLC [4]: did not detect any dephosphorylation
recovery after acid-quench, neutralization and HPLC [4]: > 85%
hydrolysis of inositol phosphate [5]: Identical results
Molecule: InsP8
hydrolysis of inositol phosphate [3]: none of these polyphosphates were hydrolysed

binding to PBD1 (PBD1 (PPIP5K1)): no significant binding
binding to PBD2 (PBD2 (PPIP5K2)): did not bind
Molecule: PtdIns(3,5)P2

Molecule: O=[N+]([O-])c1ccc(OP(=O)(O)O)cc1 [p-nitrophenyl phosphate, reference compound]
hydrolysis of p-nitrophenyl phosphate ([3]; 50 mM p-nitrophenyl phosphate, 90 μg PBD1): no activity
rate of p-nitrophenyl phosphate hydrolysis (hMIPP): approx. 10 nM/mg of protein per min
hydrolysis of p-nitrophenyl phosphate ([5]; 50 mM p-nitrophenyl phosphate, 90 μg PBD2): no activity

hydrolysis of the lipid (phosphate release) ([3]; PBD1 35 μg/ml, 24 h at 37 °C, 1 mM lipid): unable to detect any hydrolysis
potency relative to InsP6 at displacing [3H]InsP6 (PBD2; PEG-precipitation assay): 2- to 3 fold
Molecule: CCCCCCCC(=O)OC[C@H](COP(=O)(O)OC1[C@H](O)[C@H](OP(=O)(O)O)C(OP(=O)(O)O)[C@H](OP(=O)(O)O)[C@H]1O)OC(=O)CCCCCCC (some centres unmarked) [C8 soluble analogue of PtdIns(3,4,5)P3, C8-PtdIns(3,4,5)P3, reference compound]

affinity relative to PtdIns(3,4,5)P3 (fold lower) (PBD1 (PPIP5K1); PBD1): approx. 6 fold
binding to PBD1 (PBD1 (PPIP5K1)): significantly weaker ligands
Molecule: PtdIns(3,4)P2

binding to PBD1 (PBD1 (PPIP5K1)): did not bind
binding to PBD2 (PBD2 (PPIP5K2)): did not bind
Molecule: Ptd4P

binding to PBD1 (PBD1 (PPIP5K1)): did not bind
binding to PBD2 (PBD2 (PPIP5K2)): did not bind
Molecule: Ptd5P

Bmax (PBD2; InsP6 binding to PBD2): 0.6 mol/mol of protein
Kd (PBD2; saturation binding plot, 4 °C): 0.6 µM and 0.57 µM
hydrolysis of inositol phosphate [5]: Identical results
Molecule: O=P(O)(O)O[C@H]1[C@H](OP(=O)(O)O)[C@@H](OP(=O)(O)O)[C@H](OP(=O)(O)O)[C@@H](OP(=O)(O)O)[C@H]1OP(=O)(O)O [InsP6]
hydrolysis of inositol phosphate [3]: none of these polyphosphates were hydrolysed
dephosphorylation by full-length PPIP5K1 [6]: does not de-phosphorylate

Molecule: O=c1cc(N2CCOCC2)oc2c(-c3ccccc3)cccc12 [LY294002, reference compound]
PDGF-induced translocation of PPIP5K1 (NIH 3T3 cells; 15 min pre-treatment with 100 μM LY294002 before 50 ng/ml PDGF for 5 min): largely prevented

hydrolysis of inositol phosphate [5]: Identical results
Molecule: O=P(O)(O)OC1[C@@H](OP(=O)(O)O)[C@@H](OP(=O)(O)O)C(OP(=O)(O)OP(=O)(O)O)[C@H](OP(=O)(O)O)[C@H]1OP(=O)(O)O (some centres unmarked) [1/3-PP-InsP5]
hydrolysis of inositol phosphate [3]: none of these polyphosphates were hydrolysed

hydrolysis of inositol phosphate [5]: Identical results
Molecule: O=P(O)(O)OC1C(OP(=O)(O)O)C(OP(=O)(O)OP(=O)(O)O)C(OP(=O)(O)O)C(OP(=O)(O)OP(=O)(O)O)C1OP(=O)(O)O (centres unmarked) [[PP]2-InsP4, 1/3,5-[PP]2-InsP4]
hydrolysis of inositol phosphate [3]: none of these polyphosphates were hydrolysed
dephosphorylation by full-length PPIP5K1 [6]: does not de-phosphorylate

Molecule: PDGF
proportion of PPIP5K1 at the plasma membrane (NIH 3T3 cells; 50 ng/ml PDGF, 5 min): significant increase

Molecule: O=P(O)(O)OC1[C@@H](OP(=O)(O)O)[C@H](OP(=O)(O)O)C(O)[C@H](OP(=O)(O)O)[C@H]1OP(=O)(O)O (some centres unmarked) [Ins(1,3,4,5,6)P5]
dephosphorylation by full-length PPIP5K1 [6]: does not de-phosphorylate

catalytic preference for 5-PP-InsP5 over InsP6 (PPIP5K1 kinase domain [7]): 80 fold
hydrolysis of inositol phosphate [5]: Identical results
Molecule: O=P(O)(O)OC1[C@@H](OP(=O)(O)O)[C@H](OP(=O)(O)O)C(OP(=O)(O)OP(=O)(O)O)[C@H](OP(=O)(O)O)[C@H]1OP(=O)(O)O (some centres unmarked) [5-PP-InsP5]
hydrolysis of inositol phosphate [3]: none of these polyphosphates were hydrolysed
catalytic specificity for 5-PP-InsP5 relative to InsP6 (PPIP5K1 kinase domain [8]): 2.5 fold
dephosphorylation by full-length PPIP5K1 [6]: does not de-phosphorylate
